# Bioassay records (PubChem)
# Shown are actives, neighbours in structure and some others; about 1.3% of the full set was active somewhere.
# AF4-AF9 inh – MLL-AF4/AF9 protein interaction inhibition; inhibition, % at 10 µM; AlphaScreen, biotin-AF4 peptide binding to FLAG-AF9; hit rate 0.47% among 350,000; P42568;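 active = every replicate reaching a set inhibition limit, whatever the replicate mean, cut at about 25% in these data; inconclusive = mean inhibition reaches that limit but some replicates miss it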;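 also: 0% = plate neutral control median and 100% = total signal loss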
# S100A4 inh HTS – S100A4-myosin IIA interaction inhibition; S100A4/TAMRA-MyoIIA peptide fluorescence polarization; inhibition, % at 10.7 µM; P26447; AID 652163; hit rate 0.14% among 360,000;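 active = mean inhibition of at least 70% across replicates, with every replicate also reaching that level; inconclusive = mean inhibition reaches 70% but some replicates fall short; inactive = mean inhibition below 70%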
# Target sequence (P26447 whole entry, looked up): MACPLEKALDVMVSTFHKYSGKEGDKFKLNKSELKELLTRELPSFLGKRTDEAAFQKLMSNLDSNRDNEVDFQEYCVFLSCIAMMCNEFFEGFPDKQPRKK
#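 assay system = human S100A4 monomer with TAMRA-labelled myosin IIA peptide | also added = labelled myosin peptide probe, 5 nM | incubation = 5 min between mix addition and reading | control set = DMSO and TFP controls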
# RAD52 anneal inh – inhibitors of human RAD52 DNA annealing; recombinant RAD52 DNA annealing, FRET fluorescence; hit rate 0.46% among 360,000; inhibition, % at 18.7 µM; P43351;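 active = every replicate showing at least 50% inhibition; inconclusive = mean inhibition at least 50% but not in every replicate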
# XiGFP reactiv – activators of X-chromosome reactivation in mouse fibroblasts; hit rate 0.055% among 360,000; AID 743238; activation, % at 7.58 µM; XiGFP mouse fibroblasts, % GFP-positive cells imaging, 3 d; cells co-treated with 5-aza-dC sensitizer; scaled so ellipticine positive control = 100%;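 active = mean normalized replicate activation at least 10% and every replicate at or above 10%; inconclusive = only one of the two criteria met; inactive = mean below 10% and not all replicates reach 10%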;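 also: 0% = median of on-plate neutral control wells and 100% = ellipticine 6 µM median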
#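 Material: XiGFP fibroblasts, SV40-immortalized; Buffer or medium: DMEM containing 5-aza-dC; Compound dosing: single point; Times: 3 days compound exposure.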
# RAD54 inh – RAD54 (human) branch migration inhibition; RAD54 Holliday junction branch migration, FAM/BHQ fluorescence; hit rate 0.14% among 360,000; inhibition, % at 10.4 µM;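 active = mean normalized replicate activity at least 40 and at least half of replicates scoring 40 or more; inconclusive = only one of the two criteria met; inactive = mean below 40 and under half of replicates reaching 40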;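 also: 0% = median of neutral control wells and 100% = median of positive control wells; inhibitors cause a drop in the FAM fluorescence signal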
# CASP6 VEID inh – inhibitors of human caspase-6; P55212; purified caspase-6, Z-VEID-R110 cleavage fluorescence; inhibition, % at 12.5 µM; hit rate 0.53% among 350,000;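 active = mean inhibition across replicates at least about 35%, with every replicate also reaching that limit, limit read from the data; inconclusive = only one of the two criteria met; inactive = neither criterion met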;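 also: 0% = median of neutral control wells and 100% = no fluorescence left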
# Target sequence (P55212 24-179 limits assumed): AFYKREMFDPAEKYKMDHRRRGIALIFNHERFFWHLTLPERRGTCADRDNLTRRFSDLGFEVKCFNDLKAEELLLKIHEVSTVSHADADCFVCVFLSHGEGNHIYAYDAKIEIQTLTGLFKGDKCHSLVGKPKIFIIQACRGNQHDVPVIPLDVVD
# Target sequence (P55212 194-293 limits assumed): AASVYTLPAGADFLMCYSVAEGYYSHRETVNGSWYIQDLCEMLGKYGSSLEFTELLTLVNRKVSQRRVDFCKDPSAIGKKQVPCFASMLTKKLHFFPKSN
# Active calls of the source: *; i = inactive; ? = inconclusive; . = no result shown; ! = not confirmed by another sample.
SMILES,AF4-AF9 inh,S100A4 inh HTS,RAD52 anneal inh,XiGFP reactiv,RAD54 inh,CASP6 VEID inh
CCC(=O)Nc1ccc2c(c1)OC[C@@H](C)N(C(=O)Cc1cccnc1)C[C@H](C)[C@H](OC)CN(C)C2=O,3,9,-10,0,-3,4
O=C(NCCO)c1cc([N+](=O)[O-])cc2c1C=Cc1ccccc1O2,1,-3,-16,0,.,1
Cc1nnc(SCC(=O)NCc2ccccc2Cl)[nH]c1=O,34*,0,-8,0,-10,3
COc1ccc(NC(=O)N2CCCCN3[C@@H](CO)[C@H](c4ccc(C5=CCCCC5)cc4)[C@@H]3C2)cc1,21,5,71*,0,1,-1
CCOC(=O)C1=C(C)NC(=S)NC1/C=C/c1ccccc1 (stereo not given),.,.,.,36*,1,.
CCC(=O)Nc1ccc2c(c1)OC[C@@H](C)N(Cc1ccccc1C(=O)O)C[C@@H](C)[C@H](OC)CN(C)C2=O,-3,-6,-18,0,4,2
COc1ccc(NC(=O)N(C)C[C@@H]2OCCCC[C@@H](C)Oc3ccc(NS(=O)(=O)c4ccc(Cl)cc4)cc3C(=O)N([C@H](C)CO)C[C@@H]2C)cc1,0,139*,-16,0,2,-4
CC(=O)N1[C@H](CO)[C@@H](c2ccc(-c3ccccc3F)cc2)C12CN(CC1CCOCC1)C2,5,-1,-5,0,.,-1
COc1ccc(CCNC(=O)c2c(C)noc2C)cc1,1,-3,-4,.,19,50*
CCNC(=O)[C@@H]1[C@@H](CO)[C@@H]2Cn3c(ccc(-c4cccc(C(=O)N(C)C)c4)c3=O)[C@H]1N2,-3,-24,-12,0,.,3
C/C(CC(=O)Nc1cc(C)ccn1)=N\NC(=O)c1cccc(C)c1,-4,0,-12,0,.,2
CO[C@H]1CN(C)C(=O)c2cc(NC(C)=O)ccc2OC[C@@H](C)N(C(=O)Cc2ccccn2)C[C@@H]1C,29*,7,-20,0,4,-2
O=C(O)c1cc([N+](=O)[O-])cc2c1C=Cc1ccccc1O2,-1,-2,-3,0,.,38*
C[C@@H]1CN([C@H](C)CO)C(=O)c2cc(C#Cc3ccccc3F)cnc2O[C@@H]1CN(C)C(=O)Cc1ccccc1,2,-26,6,0,1,-1
COc1ccccc1-c1ccc(C2[C@@H]3CN(S(=O)(=O)c4ccc(F)cc4)C[C@H]2N3)cc1 (stereo not given in full),1,4,61*!,0,.,-1
C[n+]1c(-c2ccccc2)cc2c(=Cc3ccccc3)c3ccccc3n21,28*,-50,-2,1,.,53*
COc1ccccc1-c1ccc(C2[C@H]3CNC[C@@H]2N3S(=O)(=O)c2ccccc2)cc1 (stereo not given in full),-3,-11,36,0,.,-2
CCC(=O)N1CC(=O)N2[C@H](C1)[C@@H](c1ccc(C#CC3CCCC3)cc1)[C@@H]2CO,0,-1,2,0,.,3
COc1cccc(NC(=O)N[C@@H]2CC[C@@H](CC(=O)NCc3ccccn3)O[C@@H]2CO)c1,0,1,4,0,7,-3
CCC(=O)N1[C@H](C#N)[C@@H](c2ccccc2-c2ccccc2)[C@@H]1CO,-2,-2,-8,0,.,3
O=C1CN(Cc2ccc(F)cc2)C[C@@H]2[C@@H](c3ccc(-c4ccccc4F)cc3)[C@H](CO)N12,-5,112*,-9,0,.,5
CCN(CC)c1ccc2cc(-c3nc(-c4ccc(OC)cc4)cs3)c(=O)oc2c1,-11,-10,-500,115*,.,5
COc1ccc(CCC(=O)Nc2ccc(S(=O)(=O)Nc3nccc(C)n3)cc2)cc1,1,-2,-37,0,-1,58*
Cc1ccc(-c2ccc([C@@H]3[C@H]4CN(C(=O)c5ccc(F)cc5)CCCCN4[C@H]3CO)cc2)cc1,.,.,.,0,-3,.
Cc1ccc(-c2ccc([C@@H]3[C@@H](CO)N4CCCCN(S(=O)(=O)c5cccc(C)c5)C[C@H]34)cc2)cc1,0,11,53*,.,6,-2
SMILES,AF4-AF9 inh,S100A4 inh HTS,RAD52 anneal inh,XiGFP reactiv,RAD54 inh,CASP6 VEID inh
COc1ccc2c3c([nH]c2c1)[C@H](CO)N(CC1CC1)CC31CN(C(=O)c2cccc(F)c2)C1,0,.,.,0,.,.
CN(C)c1ccc(-n2cccc2/C=C/[N+](=O)[O-])cc1,25*,18,-1,1,-1,2
O=C(C[C@H]1CC[C@H](NC(=O)c2ccccn2)[C@@H](CO)O1)NCc1cc(F)cc(F)c1,0,2,-3,0,-1,-2
COC(=O)c1ccc(C)c(NC(=O)CSc2sc3c(O)cc(=O)[nH]c3c2C#N)c1,-1,-6,-42,0,4,54*
COc1ccc([C@H]2C/C=C\C[C@H](c3ccccc3)NC(=O)CCC(=O)N2)c(OC)c1,.,.,.,0,.,.
S=c1[nH]nc(-c2ccccc2Cl)n1/N=C/C=C/c1ccco1,47*,2,-18,0,6,31
O=C(c1ccccc1)N1CCN(CC(O)Cn2ccc3ccccc32)CC1 (stereo not given),2,1,-13,0,.,3
CCOC(=O)C(C)N1C(=O)S/C(=C\c2ccc(-c3ccccc3C(=O)O)o2)C1=O (stereo not given),0,-15,-119,0,-7,60*
CCOC(=O)/C(=C/C=C1\Sc2cc(C)c(C)cc2N1CC)C(C)=O,-1,-41,-376,17*,.,-1
C[N+](C)(C)CCN(Cc1ccc(Cl)cc1)c1ccccn1,.,.,.,.,4,.
C[C@H](CO)N1C[C@H](C)[C@H](CN(C)C(=O)Nc2ccccc2)Oc2ccc(N(C)C)cc2C1=O,0,10,-9,1,3,1
COc1ccc([C@H]2CC(=O)C=C(/C=C/c3ccccc3)C2)cc1OC,29*,-2,-15,1,0,0
CCCC(=O)OCCNc1cc(Sc2nccn2C)c2nonc2c1[N+](=O)[O-],.,.,.,23*,.,.
C[C@@H]1CN([C@H](C)CO)C(=O)c2c(c3ccccc3n2C)-c2ccccc2CO[C@H]1CN(C)Cc1ccc2c(c1)OCCN2C,42*!,3,-3,0,4,1
C[C@H](CO)N1C[C@H](C)[C@@H](CN(C)Cc2ccc3c(c2)OCO3)Oc2ncc(/C=C/c3ccccc3)cc2C1=O,26*,4,16,-1,13,2
O=c1cc(SCc2ccccc2)nc[nH]1,38*,-4,-7,0,7,-2
CN(C)CCNC(=O)/C(=C/c1ccc(-c2ccc(Cl)cc2)o1)NC(=O)c1ccccc1,.,.,.,0,25,.
Cc1ccc(S(=O)(=O)Nc2ccc3c(c2)C(=O)N([C@H](C)CO)C[C@@H](C)[C@@H](CN(C)C)OCCCC[C@H](C)O3)cc1,-7,2,-13,0,-7,1
Cc1ccc(S(=O)(=O)N2[C@@H]3CNC[C@H]2C3c2ccc(/C=C/c3ccccc3)cc2)cc1 (stereo not given in full),-2,-37,53*!,0,.,0
